This is an account of results in ChEMBL document CHEMBL5537124, “Unexpected rearrangement of ivermectin in the synthesis of new derivatives with trypanocidal and antiplasmodial activities” (Eur J Med Chem, 2024).

In series [1] the test system is HL-60. The experiment in a line: Cytotoxicity against human HL-60 cells assessed as cell growth inhibition measured after 24 hrs by resazurin dye based microplate reader analysis. The settings on record: hl-60, 24 h. In kind it is toxicity. In outline: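 Seeded at 1 × 10^4 mL-1 (T. b. brucei) or 5 × 10^4 mL-1 (HL-60) in Baltz medium with 16.7 % bovine serum and 0.9 % DMSO. Test compounds given as tenfold dilutions from 100 μM to 1 nM. Incubated at 37 °C, 5 % CO2. Resazurin added after 24 h, then a further 48 h. Absorbance read at 570/630 nm. GI50 obtained by linear interpolation; mean ± SD of three independent experiments.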
For orientation: The colour change of resazurin is a common sign of viable cells or microbes.

Series [2] in a line: Selectivity index, ratio of GI50 for human HL-60 cells to GI50 for Trypanosoma brucei brucei 221a. Format: toxicity. Summed up: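 Ratio of GI50 for HL-60 to GI50 for T. b. brucei, both from the resazurin growth assay.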
Series [3] relates to Plasmodium berghei. The series is described as follows: Antiplasmodial activity against luciferase-expressing Plasmodium berghei infected in human Huh-7 cells assessed as reduction in parasitic load pretreated for 1 hr with cells followed by parasite infection and measured 48 hrs post infection by firefly luciferase assay. Format: functional, organism-based. The settings on record: huh-7. In outline: (§1)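 Huh7 hepatoma cells in RPMI-1640 with 10 % FCS, seeded at 1 × 10^4 per well and left overnight. Seven compound concentrations, serially diluted from 10 mM DMSO stocks, applied 1 h before infection; DMSO vehicle control. PbGFP-Luciferase sporozoites from An. stephensi salivary glands added 1:1, plates spun 1800 × g for 5 min. Confluency by AlamarBlue at 46 hpi; parasite load by firefly luciferase at 48 hpi. IC50 from nonlinear regression.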

Series [4] relates to Huh-7. The experiment in a line: Cytotoxicity against human Huh-7 cells infected with luciferase-expressing Plasmodium berghei assessed as effect on cell confluency pretreated for 1 hr followed by parasite infection and measured 46 hrs post infection by alamar blue staining based analysis. Format: toxicity. The settings on record: huh-7, 47 h. Summed up: as §1
Series [5] deals with Trypanosoma cruzi. The series is described as follows: Antitrypanosomal activity against trypomastigote form of Trypanosoma cruzi Dm28c expressing beta-galactosidase using chlorophenol red beta-D-galactopyranoside as enzyme substrate measured after 24 hrs by colorimetric analysis. Format: functional, organism-based.

Usually GI50 stands for the concentration at which growth is held to half of that of the control. One may read the IC50 as the concentration that inhibits the measured activity by half. As usually defined, the EC50 is the concentration giving half of the maximal effect. A lower EC50 goes with an effect from little substance. On to IVERMECTIN, for which the GI50 in series [1] amounted to 31.3 µM. Also, the RatioGI50 in series [2] was 2.1. Further, the 50% inhibitory concentration (IC50) in series [3] was 0.911 µM. Besides, the Activity entry in series [4] is listed as “Non-Toxic”. This sequence showed a concentration for a half-maximal effect (EC50) in series [5] of 10.4 µM.
